# Results from article PMC6360136 (Investigational new drugs, 2018).
# What was measured:
# [1] = system: EC68 cells; experiment: Cell viability assay; format: cell-based, human; settings: EC68 primary pancreatic cancer cells, MTT, 48 h
# [2] = Tissue distribution and pharmacokinetic study; format: in vivo; settings: single 1 mg/kg, NSG mice
# Procedure, shortened: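 Female NSG mice (4–10 weeks) received a single 1 mg/kg dose, either i.v. in 10% EtOH/5% Tween-80/85% saline or i.p. in DMSO; 3 mice per time point. Plasma and tissues were collected at 10 min and 1, 3, 8, 24 and 48 h. Tissues were homogenised in PBS, proteins precipitated in acetonitrile/methanol with harmine internal standard, and samples quantified by positive-ESI MRM LC-MS/MS against matrix calibration curves. PK parameters came from noncompartmental analysis.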
# [3] = system: orthotopic pancreatic patient-derived xenograft (PDX) tumor; experiment: In vivo efficacy study in orthotopic pancreatic PDX mouse model; settings: 0.25 mg/kg i.p. every other day, NSG mice
# Procedure, shortened: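 A surgically resected human pancreatic ductal adenocarcinoma was expanded as 3 × 3 mm flank implants in female NSG mice and passaged at 2.0 cm. Second-generation tumour was then implanted orthotopically. On postoperative day 45 (palpable, 3–4 mm), mice were randomised to test compound 0.25 mg/kg i.p. or DMSO control every other day until endpoint. Diameter was measured by calipers and ultrasound every 3–5 days and volume calculated from it. Analysis used repeated-measures two-way ANOVA with Sidak tests.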
smiles,measurement,setting,value
"CC[C@H](C)[C@@H]1C(=O)N2CCC[C@@H]2C(=O)O[C@H](C(C)(C)C)C[C@@H](C)C[C@@H](O)C(C)(C)C2=N[C@H](CCC(=O)N[C@@H](Cc3ccc(OC)cc3)C(=O)N(C)[C@@H](C)C(=O)N1C)CS2 [Apra S10, apratoxin S10]",GI50,[1],0.35 nM
same,AUC (area under the concentration-time curve to infinity),"[2]; Brain, IP",3067 ng·h/mL
same,AUCt (area under the concentration-time curve),"[2]; Brain, IP",727 ng·h/mL
same,CL/F (clearance),"[2]; Brain, IP",326 mL/h/kg
same,Cmax (peak concentration),"[2]; Brain, IP",18 ng/mL
same,Ke (elimination rate constant),"[2]; Brain, IP",0.006 h⁻¹
same,MRT (mean residence time),"[2]; Brain, IP",170.68 h
same,Tmax (time to peak concentration),"[2]; Brain, IP",10.2 min
same,Vz/F (volume of distribution),"[2]; Brain, IP",55015 mL/kg
same,t1/2 (half-life),"[2]; Brain, IP",116.95 h
same,AUC (area under the concentration-time curve to infinity),"[2]; Brain, IV",2442 ng·h/mL
same,AUCt (area under the concentration-time curve),"[2]; Brain, IV",874 ng·h/mL
same,CL/F (clearance),"[2]; Brain, IV",409 mL/h/kg
same,Cmax (peak concentration),"[2]; Brain, IV",63 ng/mL
same,Ke (elimination rate constant),"[2]; Brain, IV",0.009 h⁻¹
same,MRT (mean residence time),"[2]; Brain, IV",110.88 h
same,Tmax (time to peak concentration),"[2]; Brain, IV",10.2 min
same,Vz/F (volume of distribution),"[2]; Brain, IV",46571 mL/kg
same,t1/2 (half-life),"[2]; Brain, IV",78.84 h
same,AUC (area under the concentration-time curve to infinity),"[2]; Kidney, IP",5559 ng·h/mL
same,AUCt (area under the concentration-time curve),"[2]; Kidney, IP",4508 ng·h/mL
same,CL/F (clearance),"[2]; Kidney, IP",180 mL/h/kg
same,Cmax (peak concentration),"[2]; Kidney, IP",403 ng/mL
same,Ke (elimination rate constant),"[2]; Kidney, IP",0.036 h⁻¹
same,MRT (mean residence time),"[2]; Kidney, IP",25.57 h
same,Tmax (time to peak concentration),"[2]; Kidney, IP",60 min
same,Vz/F (volume of distribution),"[2]; Kidney, IP",5020 mL/kg
same,t1/2 (half-life),"[2]; Kidney, IP",19.34 h
same,AUC (area under the concentration-time curve to infinity),"[2]; Kidney, IV",3345 ng·h/mL
same,AUCt (area under the concentration-time curve),"[2]; Kidney, IV",3285 ng·h/mL
same,CL/F (clearance),"[2]; Kidney, IV",299 mL/h/kg
same,Cmax (peak concentration),"[2]; Kidney, IV",753 ng/mL
same,Ke (elimination rate constant),"[2]; Kidney, IV",0.077 h⁻¹
same,MRT (mean residence time),"[2]; Kidney, IV",9.34 h
same,Tmax (time to peak concentration),"[2]; Kidney, IV",10.2 min
same,Vz/F (volume of distribution),"[2]; Kidney, IV",3892 mL/kg
same,t1/2 (half-life),"[2]; Kidney, IV",9.03 h
same,AUC (area under the concentration-time curve to infinity),"[2]; Liver, IP",7951 ng·h/mL
same,AUCt (area under the concentration-time curve),"[2]; Liver, IP",7485 ng·h/mL
same,CL/F (clearance),"[2]; Liver, IP",126 mL/h/kg
same,Cmax (peak concentration),"[2]; Liver, IP",945 ng/mL
same,Ke (elimination rate constant),"[2]; Liver, IP",0.067 h⁻¹
same,MRT (mean residence time),"[2]; Liver, IP",12.77 h
same,Tmax (time to peak concentration),"[2]; Liver, IP",10.2 min
same,Vz/F (volume of distribution),"[2]; Liver, IP",1865 mL/kg
same,t1/2 (half-life),"[2]; Liver, IP",10.28 h
same,AUC (area under the concentration-time curve to infinity),"[2]; Liver, IV",6560 ng·h/mL
same,AUCt (area under the concentration-time curve),"[2]; Liver, IV",6095 ng·h/mL
same,CL/F (clearance),"[2]; Liver, IV",152 mL/h/kg
same,Cmax (peak concentration),"[2]; Liver, IV",1127 ng/mL
same,Ke (elimination rate constant),"[2]; Liver, IV",0.056 h⁻¹
same,MRT (mean residence time),"[2]; Liver, IV",14.08 h
same,Tmax (time to peak concentration),"[2]; Liver, IV",10.2 min
same,Vz/F (volume of distribution),"[2]; Liver, IV",2741 mL/kg
same,t1/2 (half-life),"[2]; Liver, IV",12.46 h
same,AUC (area under the concentration-time curve to infinity),"[2]; Lung, IP",3310 ng·h/mL
same,AUCt (area under the concentration-time curve),"[2]; Lung, IP",2321 ng·h/mL
same,CL/F (clearance),"[2]; Lung, IP",302 mL/h/kg
same,Cmax (peak concentration),"[2]; Lung, IP",210 ng/mL
same,Ke (elimination rate constant),"[2]; Lung, IP",0.023 h⁻¹
same,MRT (mean residence time),"[2]; Lung, IP",38.38 h
same,Tmax (time to peak concentration),"[2]; Lung, IP",10.2 min
same,Vz/F (volume of distribution),"[2]; Lung, IP",13044 mL/kg
same,t1/2 (half-life),"[2]; Lung, IP",29.93 h
same,AUC (area under the concentration-time curve to infinity),"[2]; Lung, IV",2768 ng·h/mL
same,AUCt (area under the concentration-time curve),"[2]; Lung, IV",2273 ng·h/mL
same,CL/F (clearance),"[2]; Lung, IV",361 mL/h/kg
same,Cmax (peak concentration),"[2]; Lung, IV",329 ng/mL
same,Ke (elimination rate constant),"[2]; Lung, IV",0.041 h⁻¹
same,MRT (mean residence time),"[2]; Lung, IV",24.55 h
same,Tmax (time to peak concentration),"[2]; Lung, IV",10.2 min
same,Vz/F (volume of distribution),"[2]; Lung, IV",8837 mL/kg
same,t1/2 (half-life),"[2]; Lung, IV",16.95 h
same,AUC (area under the concentration-time curve to infinity),"[2]; Pancreas, IP",60205 ng·h/mL
same,AUCt (area under the concentration-time curve),"[2]; Pancreas, IP",54532 ng·h/mL
same,CL/F (clearance),"[2]; Pancreas, IP",17 mL/h/kg
same,Cmax (peak concentration),"[2]; Pancreas, IP",2883 ng/mL
same,Ke (elimination rate constant),"[2]; Pancreas, IP",0.051 h⁻¹
same,MRT (mean residence time),"[2]; Pancreas, IP",17.46 h
same,Tmax (time to peak concentration),"[2]; Pancreas, IP",180 min
same,Vz/F (volume of distribution),"[2]; Pancreas, IP",323 mL/kg
same,t1/2 (half-life),"[2]; Pancreas, IP",13.49 h
same,AUC (area under the concentration-time curve to infinity),"[2]; Pancreas, IV",49289 ng·h/mL
same,AUCt (area under the concentration-time curve),"[2]; Pancreas, IV",45982 ng·h/mL
same,CL/F (clearance),"[2]; Pancreas, IV",20 mL/h/kg
same,Cmax (peak concentration),"[2]; Pancreas, IV",2348 ng/mL
same,Ke (elimination rate constant),"[2]; Pancreas, IV",0.059 h⁻¹
same,MRT (mean residence time),"[2]; Pancreas, IV",14.80 h
same,Tmax (time to peak concentration),"[2]; Pancreas, IV",480 min
same,Vz/F (volume of distribution),"[2]; Pancreas, IV",342 mL/kg
same,t1/2 (half-life),"[2]; Pancreas, IV",11.70 h
same,AUC (area under the concentration-time curve to infinity),"[2]; Plasma, IP",1292 ng·h/mL
same,AUCt (area under the concentration-time curve),"[2]; Plasma, IP",1251 ng·h/mL
same,CL/F (clearance),"[2]; Plasma, IP",774 mL/h/kg
same,Cmax (peak concentration),"[2]; Plasma, IP",775 ng/mL
same,Ke (elimination rate constant),"[2]; Plasma, IP",0.082 h⁻¹
same,MRT (mean residence time),"[2]; Plasma, IP",6.54 h
same,Tmax (time to peak concentration),"[2]; Plasma, IP",10.2 min
same,Vz/F (volume of distribution),"[2]; Plasma, IP",9490 mL/kg
same,t1/2 (half-life),"[2]; Plasma, IP",8.50 h
same,AUC (area under the concentration-time curve to infinity),"[2]; Plasma, IV",1303 ng·h/mL
same,AUCt (area under the concentration-time curve),"[2]; Plasma, IV",1287 ng·h/mL
same,CL/F (clearance),"[2]; Plasma, IV",768 mL/h/kg
same,Cmax (peak concentration),"[2]; Plasma, IV",1072 ng/mL
same,Ke (elimination rate constant),"[2]; Plasma, IV",0.089 h⁻¹
same,MRT (mean residence time),"[2]; Plasma, IV",4.20 h
same,Tmax (time to peak concentration),"[2]; Plasma, IV",10.2 min
same,Vz/F (volume of distribution),"[2]; Plasma, IV",8616 mL/kg
same,t1/2 (half-life),"[2]; Plasma, IV",7.78 h
same,AUC (area under the concentration-time curve to infinity),"[2]; Salivary gland, IP",19233 ng·h/mL
same,AUCt (area under the concentration-time curve),"[2]; Salivary gland, IP",13009 ng·h/mL
same,CL/F (clearance),"[2]; Salivary gland, IP",52 mL/h/kg
same,Cmax (peak concentration),"[2]; Salivary gland, IP",556 ng/mL
same,Ke (elimination rate constant),"[2]; Salivary gland, IP",0.024 h⁻¹
same,MRT (mean residence time),"[2]; Salivary gland, IP",41.75 h
same,Tmax (time to peak concentration),"[2]; Salivary gland, IP",180 min
same,Vz/F (volume of distribution),"[2]; Salivary gland, IP",2200 mL/kg
same,t1/2 (half-life),"[2]; Salivary gland, IP",29.33 h
same,AUC (area under the concentration-time curve to infinity),"[2]; Salivary gland, IV",26182 ng·h/mL
same,AUCt (area under the concentration-time curve),"[2]; Salivary gland, IV",23604 ng·h/mL
same,CL/F (clearance),"[2]; Salivary gland, IV",38 mL/h/kg
same,Cmax (peak concentration),"[2]; Salivary gland, IV",1258 ng/mL
same,Ke (elimination rate constant),"[2]; Salivary gland, IV",0.048 h⁻¹
same,MRT (mean residence time),"[2]; Salivary gland, IV",19.56 h
same,Tmax (time to peak concentration),"[2]; Salivary gland, IV",60 min
same,Vz/F (volume of distribution),"[2]; Salivary gland, IV",797 mL/kg
same,t1/2 (half-life),"[2]; Salivary gland, IV",14.46 h
same,AUC (area under the concentration-time curve to infinity),"[2]; Spleen, IP",6586 ng·h/mL
same,AUCt (area under the concentration-time curve),"[2]; Spleen, IP",5011 ng·h/mL
same,CL/F (clearance),"[2]; Spleen, IP",152 mL/h/kg
same,Cmax (peak concentration),"[2]; Spleen, IP",253 ng/mL
same,Ke (elimination rate constant),"[2]; Spleen, IP",0.031 h⁻¹
same,MRT (mean residence time),"[2]; Spleen, IP",31.38 h
same,Tmax (time to peak concentration),"[2]; Spleen, IP",10.2 min
same,Vz/F (volume of distribution),"[2]; Spleen, IP",4868 mL/kg
same,t1/2 (half-life),"[2]; Spleen, IP",22.22 h
same,AUC (area under the concentration-time curve to infinity),"[2]; Spleen, IV",6838 ng·h/mL
same,AUCt (area under the concentration-time curve),"[2]; Spleen, IV",4686 ng·h/mL
same,CL/F (clearance),"[2]; Spleen, IV",146 mL/h/kg
same,Cmax (peak concentration),"[2]; Spleen, IV",195 ng/mL
same,Ke (elimination rate constant),"[2]; Spleen, IV",0.027 h⁻¹
same,MRT (mean residence time),"[2]; Spleen, IV",38.00 h
same,Tmax (time to peak concentration),"[2]; Spleen, IV",480 min
same,Vz/F (volume of distribution),"[2]; Spleen, IV",5353 mL/kg
same,t1/2 (half-life),"[2]; Spleen, IV",25.37 h
same,tumor growth (tumor volume),[3],significantly retarded tumor growth
